Assay results published in ChEMBL document CHEMBL1155362, “Synthesis, characterization and derivatization of some novel types of mono- and bis-imidazolidineiminothiones and imidazolidineiminodithiones with antitumor, antiviral, antibacterial and antifungal activities--part I” (Eur J Med Chem, 2009).
≈ marks a conversion by molar mass, not a printed value. Calls of active or inactive are those of the source. No cut-off for these calls is given here.

Key:
[1] = test system: HCT-116; assay: Cytotoxicity against human HCT116 cells assessed as reduction in surviving fraction at 2.5 ug/ml after 48 hrs by SRB assay; assay type: functional, cell-based
Procedure, shortened: (§1)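 HCT116 cells seeded at 10⁴ per well and allowed to attach for 24 h; exposed to 0, 1, 2.5, 5 or 10 in triplicate for 48 h at 37 °C in 5% CO₂; fixed and stained with sulforhodamine B; bound dye recovered in Tris EDTA and read on an ELISA reader; surviving fraction plotted against concentration.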

[2] = test system: Hepatovirus A; assay: Antiviral activity against Hepatitis A virus infected african green monkey Vero cells at 10^-4 dilution of 5 mg/ml by plaque formation assay; assay type: functional
Procedure, shortened: (§2)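 Compound dilutions prepared from a 5 mg/mL DMSO stock, using the maximum non-toxic dilution for Vero cells over 3 days; 0.1 mL virus (10³) mixed with 0.1 mL compound for 1 h at room temperature; mixture inoculated onto washed Vero monolayers in 12-well plates and adsorbed at 37 °C; 2× MEM/agarose overlay applied; read-out % reduction in plaque count versus untreated virus control.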

[3] = test system: MCF7; assay: Cytotoxicity against human MCF7 cells assessed as reduction in surviving fraction at 1 ug/ml after 48 hrs by SRB assay; assay type: functional, cell-based
Procedure, shortened: (§3)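 Cells seeded at 10⁴ cells/well and left 24 h to attach, then exposed to […] in triplicate wells per dose. Incubation 48 h, 37 °C, 5% CO₂. Cells fixed and stained with sulforhodamine B, excess dye removed with acetic acid, bound dye taken up in Tris EDTA and read on an ELISA reader. Surviving fraction plotted against concentration.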

[4] = test system: U-251; assay: Cytotoxicity against human U251 cells assessed as reduction in surviving fraction at 2.5 ug/ml after 48 hrs by SRB assay; assay type: functional, cell-based; procedure, shortened: as §3
[5] = test system: MCF7; assay: Cytotoxicity against human MCF7 cells assessed as reduction in surviving fraction at 2.5 ug/ml after 48 hrs by SRB assay; assay type: functional, cell-based; procedure, shortened: as §3
[6] = test system: Human alphaherpesvirus 1; assay: Antiviral activity against HSV1 infected african green monkey Vero cells at 10^-4 dilution of 5 mg/ml by plaque formation assay; assay type: functional; procedure, shortened: as §2
[7] = test system: Klebsiella pneumoniae; assay: Antimicrobial activity against Klebsiella pneumoniae NCIMB 9111 by macrotube dilution assay; assay type: functional
[8] = test system: Candida albicans; assay: Antifungal activity against Candida albicans IMRU 3669 at 1 mg/ml by agar disk diffusion assay; assay type: functional; conditions: read-out: DIZ
Procedure, shortened: (§4)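 Fungi maintained on Czapek's Dox agar; agar well diffusion with 1 cm wells and […] of each concentration (1, 2.5, 5 mg/mL) in DMF; inhibition zone diameter measured.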

[9] = test system: HepG2; assay: Cytotoxicity against human HepG2 cells assessed as surviving fraction after 48 hrs by SRB assay; assay type: functional, cell-based; conditions: hepg2; procedure, shortened: as §3
[10] = test system: Aspergillus niger; assay: Antifungal activity against Aspergillus niger Ferm-BAM C-21 at 1 mg/ml by agar disk diffusion assay; assay type: functional; conditions: read-out: DIZ; procedure, shortened: as §4
[11] = test system: Candida albicans; assay: Antifungal activity against Candida albicans IMRU 3669 at 2.5 mg/ml by agar disk diffusion assay; assay type: functional; conditions: read-out: DIZ; procedure, shortened: as §4
[12] = test system: MCF7; assay: Cytotoxicity against human MCF7 cells assessed as surviving fraction after 48 hrs by SRB assay; assay type: functional, cell-based; conditions: Homo sapiens, MCF7, 48 h; read-out: IC50; procedure, shortened: as §3
[13] = test system: U-251; assay: Cytotoxicity against human U251 cells assessed as surviving fraction after 48 hrs by SRB assay; assay type: functional, cell-based; conditions: Homo sapiens, U-251, 48 h; read-out: IC50; procedure, shortened: as §3
[14] = test system: HCT-116; assay: Cytotoxicity against human HCT116 cells assessed as reduction in surviving fraction at 10.0 ug/ml after 48 hrs by SRB assay; assay type: functional, cell-based; procedure, shortened: as §1
[15] = test system: HCT-116; assay: Cytotoxicity against human HCT116 cells assessed as reduction in surviving fraction at 1 ug/ml after 48 hrs by SRB assay; assay type: functional, cell-based; procedure, shortened: as §1
[16] = test system: Bacillus subtilis; assay: Antibacterial activity against Bacillus subtilis NCIB 3610 at 2.5 mg/ml by agar disk diffusion assay; assay type: functional; conditions: Bacillus subtilis, NCIB 3610; read-out: DIZ
[17] = test system: Pseudomonas aeruginosa; assay: Antibacterial activity against Pseudomonas aeruginosa NCIB 9016 at 2.5 mg/ml by agar disk diffusion assay; assay type: functional; conditions: Pseudomonas aeruginosa, NCIB 9016; read-out: DIZ
[18] = test system: Bacillus subtilis; assay: Antibacterial activity against Bacillus subtilis NCIB 3610 at 1 mg/ml by agar disk diffusion assay; assay type: functional; conditions: Bacillus subtilis, NCIB 3610; read-out: DIZ
[19] = test system: MCF7; assay: Cytotoxicity against human MCF7 cells assessed as reduction in surviving fraction at 10.0 ug/ml after 48 hrs by SRB assay; assay type: functional, cell-based; procedure, shortened: as §3
[20] = test system: Candida albicans; assay: Antifungal activity against Candida albicans IMRU 3669 by macrotube dilution assay; assay type: functional
Procedure, shortened: (§5)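 Macrotube twofold dilution per NCCLS/CLSI guidelines for fungi; 2 mg compound in 2.0 mL DMF, serially diluted across 14 tubes of Czapek's Dox medium, with a control tube; inoculum added to halve the concentration; 30 °C for 72 h; MIC is the lowest concentration without visible growth.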

[21] = test system: Bacillus subtilis; assay: Antibacterial activity against Bacillus subtilis NCIB 3610 at 5 mg/ml by agar disk diffusion assay; assay type: functional; conditions: Bacillus subtilis, NCIB 3610; read-out: DIZ
[22] = test system: Aspergillus niger; assay: Antifungal activity against Aspergillus niger Ferm-BAM C-21 at 5 mg/ml by agar disk diffusion assay; assay type: functional; conditions: read-out: DIZ; procedure, shortened: as §4
[23] = test system: HeLa; assay: Cytotoxicity against human HeLa cells assessed as surviving fraction after 48 hrs by SRB assay; assay type: functional, cell-based; conditions: Homo sapiens, HeLa, 48 h; read-out: IC50; procedure, shortened: as §3
[24] = test system: U-251; assay: Cytotoxicity against human U251 cells assessed as reduction in surviving fraction at 1 ug/ml after 48 hrs by SRB assay; assay type: functional, cell-based; procedure, shortened: as §3
[25] = test system: Aspergillus niger; assay: Antifungal activity against Aspergillus niger Ferm-BAM C-21 at 2.5 mg/ml by agar disk diffusion assay; assay type: functional; conditions: read-out: DIZ; procedure, shortened: as §4
[26] = Antitumor activity against mouse EAC cells assessed as inhibition of cell viability at 50 ug/ml after 2 hrs by trypan blue exclusion assay; assay type: functional; conditions: Ehrlich
Procedure, shortened: (§6)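 EAC cells aspirated from ascitic fluid of inoculated mice and diluted in saline; 0.1 mL cell suspension, 0.8 mL RPMI 1640 and 0.1 mL compound (25, 50 or 100) incubated 2 h at 37 °C; non-viable cells counted by trypan blue exclusion; % non-viable = dead/total × 100.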

[27] = Antitumor activity against mouse EAC cells assessed as inhibition of cell viability at 25 ug/ml after 2 hrs by trypan blue exclusion assay; assay type: functional; conditions: Ehrlich; procedure, shortened: as §6
[28] = test system: HCT-116; assay: Cytotoxicity against human HCT116 cells assessed as surviving fraction after 48 hrs by SRB assay; assay type: functional, cell-based; conditions: Homo sapiens, HCT-116, 48 h; read-out: IC50; procedure, shortened: as §3
[29] = test system: Bacillus subtilis; assay: Antimicrobial activity against Bacillus subtilis NCTC 1040 by macrotube dilution assay; assay type: functional
[30] = test system: Pseudomonas aeruginosa; assay: Antibacterial activity against Pseudomonas aeruginosa NCIB 9016 at 1 mg/ml by agar disk diffusion assay; assay type: functional; conditions: Pseudomonas aeruginosa, NCIB 9016; read-out: DIZ
[31] = Antitumor activity against mouse EAC cells assessed as inhibition of cell viability at 100 ug/ml after 2 hrs by trypan blue exclusion assay; assay type: functional; conditions: Ehrlich; procedure, shortened: as §6
[32] = test system: Coxsackievirus B4; assay: Antiviral activity against Coxsackievirus B4 infected african green monkey Vero cells at 10^-4 dilution of 5 mg/ml by plaque formation assay; assay type: functional, organism-based; procedure, shortened: as §2
[33] = test system: Candida albicans; assay: Antifungal activity against Candida albicans IMRU 3669 at 5 mg/ml by agar disk diffusion assay; assay type: functional; conditions: Candida albicans, IMRU 3669; read-out: DIZ; procedure, shortened: as §4
[34] = test system: Staphylococcus aureus; assay: Antimicrobial activity against Staphylococcus aureus NCTC 7447 by macrotube dilution assay; assay type: functional
[35] = test system: U-251; assay: Cytotoxicity against human U251 cells assessed as reduction in surviving fraction at 5.0 ug/ml after 48 hrs by SRB assay; assay type: functional, cell-based; procedure, shortened: as §3
[36] = test system: Salmonella typhi; assay: Antimicrobial activity against Salmonella typhi NCIMB 9331 by macrotube dilution assay; assay type: functional, Salmonella enterica subsp. enterica serovar Typhi; conditions: Salmonella enterica
[37] = test system: HCT-116; assay: Cytotoxicity against human HCT116 cells assessed as reduction in surviving fraction at 5.0 ug/ml after 48 hrs by SRB assay; assay type: functional, cell-based; procedure, shortened: as §1
[38] = test system: Aspergillus niger; assay: Antifungal activity against Aspergillus niger Ferm-BAM C-21 by macrotube dilution assay; assay type: functional; procedure, shortened: as §5
[39] = test system: U-251; assay: Cytotoxicity against human U251 cells assessed as reduction in surviving fraction at 10.0 ug/ml after 48 hrs by SRB assay; assay type: functional, cell-based; procedure, shortened: as §3
[40] = test system: MCF7; assay: Cytotoxicity against human MCF7 cells assessed as reduction in surviving fraction at 5.0 ug/ml after 48 hrs by SRB assay; assay type: functional, cell-based; procedure, shortened: as §3
[41] = test system: Pseudomonas aeruginosa; assay: Antibacterial activity against Pseudomonas aeruginosa NCIB 9016 at 5 mg/ml by agar disk diffusion assay; assay type: functional; conditions: Pseudomonas aeruginosa, NCIB 9016; read-out: DIZ

With `N=C1C(=S)N(c2ccc(Br)cc2)C(=S)N1c1ccc(Br)cc1` the Activity [1] was “Active”, the Activity [2] was “inactive” and the Activity [3] was “Active”. The Activity [4] was “Active”, the Activity [5] was “Active” and the Activity [6] was 50%. For the same compound, the MIC [7] was 7.8 µg/mL (≈ 17.1 µM), the zone of inhibition at 1000 µg/mL [8] was 18 mm and the IC50 [9] was “Not Active”. It also gave a zone of inhibition at 1000 µg/mL [10] of 15 mm, a zone of inhibition at 2500 µg/mL [11] of 20 mm and an IC50 [12] of 3.09 µg/mL (≈ 6.79 µM). The IC50 [13] was 1.28 µg/mL (≈ 2.81 µM), the Activity [14] was “Active” and the Activity [15] was “Active”. It also gave a zone of inhibition at 2500 µg/mL [16] of 25 mm, a zone of inhibition at 2500 µg/mL [17] of 19 mm and a zone of inhibition at 1000 µg/mL [18] of 21 mm. The Activity [19] was “Active”, the MIC [20] was 1.95 µg/mL (≈ 4.28 µM) and the zone of inhibition at 5000 µg/mL [21] was 32 mm. For the same compound, the zone of inhibition at 5000 µg/mL [22] was 20 mm, the IC50 [23] was 8.93 µg/mL (≈ 19.6 µM) and the Activity [24] was “Active”. For the same compound, the zone of inhibition at 2500 µg/mL [25] was 18 mm, the inhibition at 50 µg/mL [26] was 70% and the inhibition at 25 µg/mL [27] was 50%. For the same compound, the IC50 [28] was 4.56 µg/mL (≈ 10 µM), the MIC [29] was 3.9 µg/mL (≈ 8.57 µM) and the zone of inhibition at 1000 µg/mL [30] was 18 mm. For the same compound, the inhibition at 100 µg/mL [31] was 90%, the Activity [32] was “inactive” and the zone of inhibition at 5000 µg/mL [33] was 23 mm. For the same compound, the MIC [34] was 15.6 µg/mL (≈ 34.3 µM), the Activity [35] was “Active” and the MIC [36] was 1.95 µg/mL (≈ 4.28 µM). For the same compound, the Activity [37] was “Active”, the MIC [38] was 0.49 µg/mL (≈ 1.08 µM) and the Activity [39] was “Active”. The Activity [40] was “Active” and the zone of inhibition at 5000 µg/mL [41] was 21 mm.
